For data set [1], the system named is Chikungunya virus. In words: Antiviral activity against Chikungunya virus 899 infected in African green monkey Vero cells assessed as inhibition of virus-induced cytopathogenic effect measured 5 days post infection by MTS/PMS based microscopic analysis. Format: functional, cell-based. The note with it: Chikungunya virus, 899, Vero, 120 h.
Data set [2] is described as follows: Cytotoxicity against African green monkey Vero cells assessed as reduction in metabolic activity by MTS/PMS based microscopic analysis. The note with it: chlorocebus sabaeus. Format: toxicity, cell-based. The essentials: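 Uninfected Vero cells exposed to compound dilution series; overall metabolic activity measured by MTS/PMS, with microscopic checks of cell/monolayer morphology. CC50 = concentration reducing metabolic activity by 50%, by logarithmic interpolation.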

Data set [3] can be described thus: Selectivity index, ratio of CC50 for African green monkey Vero cells to EC50 for Chikungunya virus 899 infected in African green monkey Vero cells. Format: toxicity, cell-based. The note with it: read-out: Ratio CC50/EC50. In a few lines:
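Ratio of CC50 in uninfected Vero cells (MTS/PMS) to EC50 for inhibition of CHIKV 899-induced CPE in Vero cells, both from logarithmic interpolation.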

The test system of data set [4] is Chikungunya virus. The data set can be described thus: Antiviral activity against Chikungunya virus 899 infected in African green monkey Vero A cells assessed as reduction in viral RNA level incubated for 48 hrs by qRT-PCR analysis. Format: functional, cell-based. The note with it: for EC50: Chikungunya virus, 899, Vero. For orientation: Quantitative PCR measures a nucleic acid by following its amplification.

For data set [5], the system named is Chikungunya virus. In words: Antiviral activity against Chikungunya virus 899 infected in African green monkey Vero A cells assessed as reduction in infectious virus particle production incubated for 48 hrs by end-point titration assay. The format is functional, cell-based. The note with it: for EC50: Chikungunya virus, 899, Vero.
For the next data set, the system named is Semliki Forest virus. The data set can be described thus: Antiviral activity against Semliki forest virus infected in African green monkey Vero A cells assessed as inhibition of virus-induced cytopathogenic effect measured 5 days post infection by MTS/PMS based microscopic analysis. The format is functional, cell-based. The note with it: 120 h. A general note: Cytopathic effects are the visible damage that an infection or toxin causes in cultured cells.

For a further data set, the system named is Sindbis virus. In words: Antiviral activity against Sindbis virus infected in African green monkey Vero A cells assessed as inhibition of virus-induced cytopathogenic effect measured 5 days post infection by MTS/PMS based microscopic analysis. Format: functional, cell-based. Particulars: 120 h.
Data set [6] relates to Chikungunya virus. The data set can be described thus: Antiviral activity against Chikungunya virus 899 pseudoparticles infected in African green monkey BGM cells assessed as inhibition of pseudoparticles entry after 72 hrs by luciferase reporter gene assay. Format: functional, cell-based. Particulars: Chikungunya virus, 899, BGM. In a few lines:
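BGM cells at 2.5 × 10^4/well adhered overnight; serial compound dilutions added, then cells infected with lentiviral pseudoparticles bearing CHIKV glycoproteins and firefly luciferase reporter. After 72 h cells lysed and intracellular luciferase activity measured as entry read-out. Mean ± SD, ≥3 independent experiments.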
Background: A reporter such as luciferase makes a cellular process visible.

The nature of data set [7]: Cytotoxicity against African green monkey BGM cells. Format: toxicity, cell-based. Particulars: chlorocebus aethiops.
The subject of data set [8] is Chikungunya virus. The data set can be described thus: Antiviral activity against Chikungunya virus 899 infected in African green monkey Vero A cells assessed as inhibition of viral replication by measuring reduction in intracellular viral RNA treated 2 hrs prior to infection measured after 24 hrs by qRT-PCR analysis. The format is functional.
For data set [9], the system named is Chikungunya virus. The data set can be described thus: Antiviral activity against Chikungunya virus 899 infected in African green monkey Vero A cells assessed as inhibition of viral replication at post entry step by measuring reduction in intracellular viral RNA treated 2 hrs post infection measured after 24 hrs by qRT-PCR analysis. The format is functional.

In data set [10] the test system is Chikungunya virus. The data set can be described thus: Antiviral activity against Chikungunya virus assessed as inhibition of virus replication by cell based assay. The format is functional.
Data set [11] deals with Chikungunya virus. The data set can be described thus: Antiviral activity against Chikungunya virus 899 infected in African green monkey Vero A cells assessed as inhibition of viral replication at post entry step by measuring reduction in intracellular viral RNA treated up to 6 hrs post infection measured after 24 hrs by qRT-PCR analysis. The format is functional, cell-based.

From ChEMBL document CHEMBL3868626, “Discovery of novel multi-target indole-based derivatives as potent and selective inhibitors of chikungunya virus replication” (Bioorg Med Chem, 2017) come the findings set out here.

Calls of active or inactive are those of the source. The rule behind the calls is not given here. Where only a bound is given, the exact number is not on record here.

Usually EC50 stands for the concentration at which the effect is half-maximal. For orientation: CC50 means the concentration at which the toxic effect on the cells reaches its halfway point. For `Cn1c(CSc2ccccc2C(F)(F)F)c(C(=O)OC(C)(C)C)c2cc(O)ccc21`, in the data set with Chikungunya virus [1], the EC50 came out at 3.4 µM. Also, the CC50 in data set [2] amounted to 19 µM. Besides, the selectivity ratio in data set [3] worked out at 4.1.
The matching figures for `CN(C)Cc1c(O)ccc2c1c(C(=O)OC(C)(C)C)c(C[S+]([O-])c1ccccc1C(F)(F)F)n2C` (centres undefined): 22 µM, 66 µM and 3.
As to `Cn1c(CSc2ccc(C(F)(F)F)cc2)c(C(=O)OC(C)(C)C)c2cc(O)ccc21`, the EC50 in the data set on Chikungunya virus [1] was determined as 3.6 µM. Also, the CC50 in [2] was found to be 11 µM. In addition, the selectivity ratio in [3] came out at 3.1.
The matching figures for `Cn1c(C[S+]([O-])c2ccc(C(F)(F)F)cc2)c(C(=O)OC(C)(C)C)c2cc(O)ccc21` (centres undefined): 13 µM, 24 µM and 1.9.
The matching figures for `Cn1c(C[S+]([O-])c2c(Cl)cccc2Cl)c(C(=O)OC(C)(C)C)c2cc(O)ccc21` (centres undefined): 20 µM, 151 µM and 7.6.
Turning to `Cn1c(C[S+]([O-])c2ccccc2C(F)(F)F)c(C(=O)OC(C)(C)C)c2cc(CO)ccc21` (centres undefined), the EC50 in the data set on Chikungunya virus [1] is 32 µM; in the data set with Chikungunya virus [4], 9 µM; with Chikungunya virus [5], 10 µM; with Semliki Forest virus it was 128 µM; with Sindbis virus it was 96 µM; with Chikungunya virus [6], 36 µM. The half-maximal cytotoxic concentration (CC50) in data set [2] is over 468 µM; in data set [7] it was over 60 µM. In addition, in [3], the selectivity ratio is over 14.6.
For the compound `Cn1c(CSc2ccccc2C(F)(F)F)c(C(=O)OC(C)(C)C)c2cc(O)c(Br)cc21`, in the data set on Chikungunya virus [1], the concentration for a half-maximal effect (EC50) worked out at 9.6 µM. Moreover, the CC50 in data set [2] is 26 µM. Further, the selectivity ratio in data set [3] was found to be 2.7.
With `Cn1c(C[S+]([O-])c2ccc(Cl)cc2)c(C(=O)OC(C)(C)C)c2cc(O)ccc21` (centres undefined), the EC50 with Chikungunya virus [1] was found to be 8.2 µM. Besides, the CC50 in data set [2] worked out at 93 µM. In data set [3], the selectivity ratio came to 11.
Regarding `CCOC(=O)c1c(CSc2ccccc2)n(C)c2cc(Br)c(O)c(CN(C)C)c12` [UMIFENOVIR], the 50% effective concentration (EC50) was 35 µM in the data set on Chikungunya virus [1], 4.4 µM with Chikungunya virus [6] and under 10 µg/mL in the data set on Chikungunya virus [10]. Also, the CC50 in [2] was 161 µM; in data set [7] it was over 60 µM. The selectivity ratio in data set [3] was determined as 4.6. Besides, the “inhibition (INH)” value with Chikungunya virus [8] and in the data set with Chikungunya virus [9] was over 50% throughout.
In the case of `CN(C)Cc1c(O)c(Br)cc2c1c(C(=O)OC(C)(C)C)c(C[S+]([O-])c1ccccc1C(F)(F)F)n2C` (centres undefined), the EC50 in the data set with Chikungunya virus [1] amounted to 12 µM. The CC50 in data set [2] amounted to 56 µM. Also, the selectivity ratio in data set [3] amounted to 4.6.
As for `Cn1c(C[S+]([O-])c2ccccc2C(F)(F)F)c(C(=O)OC(C)(C)C)c2cc(O)ccc21` (centres undefined), the EC50 was 6.5 µM with Chikungunya virus [1]; 1 µM in the data set with Chikungunya virus [4]; 1 µM in the data set on Chikungunya virus [5]; 33 µM with Semliki Forest virus; 20 µM with Sindbis virus; 27 µM in the data set on Chikungunya virus [6]. Besides, the figures for the CC50 in data set [2] and in data set [7] were 156 µM and 50 µM, respectively. Besides, the selectivity ratio in data set [3] stood at 22. Further, the Activity result in the data set on Chikungunya virus [4] and in the data set on Chikungunya virus [5] was “Dose-dependent effect” throughout. Moreover, the inhibition result with Chikungunya virus [11] was “Active”.
Regarding `CN(C)Cc1c(O)c(Br)cc2c1c(C(=O)OC(C)(C)C)c(CSc1c(Cl)cccc1Cl)n2C`, the EC50 in the data set with Chikungunya virus [1] was at least 17 µM. For the same compound, the CC50 in data set [2] stood at 17 µM.
On to `Cn1c(CSc2ccc(Cl)cc2)c(C(=O)OC(C)(C)C)c2cc(O)ccc21`, for which the EC50 in the data set with Chikungunya virus [1] was 4.8 µM. The CC50 in data set [2] is 15 µM. Besides, in [3], the selectivity ratio came out at 3.2.
Turning to `Cn1c(C[S+]([O-])c2ccc(F)cc2)c(C(=O)OC(C)(C)C)c2cc(O)ccc21` (centres undefined), the 50% effective concentration (EC50) in the data set with Chikungunya virus [1] was 17 µM. Also, in data set [2], the CC50 is over 100 µM. Also, in [3], the selectivity ratio was over 5.7.
The corresponding values for `Cn1c(CSc2c(Cl)cccc2Cl)c(C(=O)OC(C)(C)C)c2cc(O)c(Br)cc21` are 5.7 µM, 13 µM and 2.3.
The corresponding values for `Cn1c(C[S+]([O-])c2ccccc2C(F)(F)F)c(C(=O)OC(C)(C)C)c2cc(O)c(Br)cc21` (centres undefined) are 9.6 µM, 26 µM and 2.7.
In the case of `Cn1c(CSc2ccc(F)cc2)c(C(=O)OC(C)(C)C)c2cc(O)ccc21`, in the data set on Chikungunya virus [1], the EC50 turned out to be 4.5 µM. Also, in [2], the half-maximal cytotoxic concentration (CC50) came out at 11 µM. The selectivity ratio in data set [3] worked out at 3.2.
Consider `Cn1c(CSc2c(Cl)cccc2Cl)c(C(=O)OC(C)(C)C)c2cc(O)ccc21`, for which the EC50 in the data set on Chikungunya virus [1] is 2.9 µM. The CC50 in data set [2] was 7.8 µM. For the same compound, the selectivity ratio in data set [3] turned out to be 2.7.
The matching figures for `CN(C)Cc1c(O)ccc2c1c(C(=O)OC(C)(C)C)c(C[S+]([O-])c1c(Cl)cccc1Cl)n2C` (centres undefined): 4.1 µM, 9.2 µM and 2.2.
The matching figures for `Cn1c(C[S+]([O-])c2c(Cl)cccc2Cl)c(C(=O)OC(C)(C)C)c2cc(CO)ccc21` (centres undefined): 30 µM, 397 µM and 13.2.
